Measured values: the array DNA melting data of Ke et al. (doi:10.1101/2024.01.08.574731)

Experiments:
[1] = folding enthalpy; higher = less favourable; fluorescence melt of hairpins on a sequencing array, two-state fit; settings: sodium 0.088 M
Method in brief: (§1)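 Melting temperature and folding enthalpy were obtained by bootstrapped two-state fitting. Fits used Cy3 fluorescence of library hairpins with annealed Cy3 and quencher oligos on a sequenced MiSeq flow cell, imaged in 50 mM Na-HEPES pH 8.0, 25 mM NaCl in 2.5 °C steps up to 60 °C and normalised to pre-quench Cy3 and control constructs. Four replicates were combined by inverse-variance weighting, and fitted temperatures were raised by 9.35 °C to match UV melts.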

[2] = melting temperature; fluorescence melt of hairpins on a sequencing array, two-state fit, raised by 9.35 °C to match UV melts; settings: sodium 0.088 M
Method in brief: as §1

| Sequence | folding enthalpy [1] [kcal/mol] | Tm [2] [°C] |
| --- | --- | --- |
| GTCTACTCGAAAGAGGAC (((..(((....)))))) | -14.4 | 32.1 |
| GTCTAGCGAAAGCTGGAC (((.(((....))).))) | -33.7 | 61.6 |
| GTCTAGCGAAAGCTTGAC (((.(((....))).))) | -28.7 | 54.2 |
| GTCTAGGGAAACCCAGAC ((((.((....)).)))) | -30.1 | 40.9 |
| GTCTAGGGAAACCTAGGC (.(((((....))))).) | -24.7 | 46.2 |
| GTCTATCCGAAAGGAGAC (((..(((....)))))) | -16.5 | 31.8 |
| GTCTATGAAAATAGAC ((((((....)))))) | -32.8 | 49.5 |
| GTCTCAGGAAACTAAGAC ((((.((....)).)))) | -11.5 | 24.2 |
| GTCTCAGGAAACTGAGGC (.(((((....))))).) | -37.3 | 51.1 |
| GTCTCCCGAAAGGGCGAC (((.(((....))).))) | -30.8 | 53.2 |
| GTCTCCGAAAGGAATGAC ((((((....)))..))) | -20.7 | 35.2 |
| GTCTCCGAAAGGACGGAC ((((((....)))..))) | -15.7 | 35.7 |
| GTCTCCGAAAGGAGGGAC ((((((....)))..))) | -9.56 | 41.7 |
| GTCTCCGAAAGGATGAC ((((((....))).))) | -25.6 | 48.5 |
| GTCTCCGGAAACAGAGAC (((((.(....).))))) | -25.8 | 38.3 |
| GTCTCCTCGAAAGAGGAC (((..(((....)))))) | -9.88 | 32 |
| GTCTCGACGAAAGTCGAC (((..(((....)))))) | -8.21 | 35.1 |
| GTCTCGCGAAAGCGCGAC (((.(((....))).))) | -27.7 | 53 |
| GTCTCGCGAAAGCGGAC (((.(((....)))))) | -16.9 | 53.7 |
| GTCTCGGAAACGAGAC ((((((....)))))) | -44.5 | 64.8 |
| GTCTCGGGAAACCGAAAC ((.((((....)))).)) | -15.4 | 34.7 |
| GTCTCTCCGAAAGGAGAC (((..(((....)))))) | -9.6 | 35.8 |
| GTCTCTCGAAAGAGGAC (((.(((....)))))) | -24.2 | 45.1 |

| Sequence | folding enthalpy [1] [kcal/mol] | Tm [2] [°C] |
| --- | --- | --- |
| GTCTCTCGAAAGAGGGAC (((.(((....))).))) | -36.1 | 55.5 |
| GTCTGACCGAAAGGTGAC (((..(((....)))))) | -19.3 | 38.9 |
| GTCTGACGAAAGTCTGAC (((.(((....))).))) | -34 | 57.2 |
| GTCTGAGCGAAAGCTGAC (((..(((....)))))) | -17.6 | 41.2 |
| GTCTGCGAAAGCAAGAC ((((((....))).))) | -26.3 | 60.5 |
| GTCTGCGAAAGCATAGAC ((((((....)))..))) | -19.9 | 45.9 |
| GTCTGGCGAAAGCCGAC (((.(((....)))))) | -16 | 55.8 |
| GTCTGGGGAAACCCAGAC (((((((....))))))) | -37.6 | 68.5 |
| GTCTGGGGAAACCCGGAC (((.(((....))).))) | -39.6 | 55.5 |
| GTCTGGGGAAACTCAGGC (.(((.(....).))).) | -23.3 | 35.8 |
| GTCTGGGGAAACTCGGAC (((.(.(....).).))) | -28.8 | 37.1 |
| GTCTGTGCGAAAGCAGAC (((..(((....)))))) | -19.5 | 46.4 |
| GTCTGTGGAAACATAGAC ((((.((....)).)))) | -31.2 | 44.5 |
| GTCTGTGGAAACATGGAC (((..((....))..))) | -26.8 | 37.3 |
| GTCTGTGGAAACGCAGAC (((((.(....).))))) | -48 | 53.8 |
| GTCTGTGGAAACGTAGAC ((((..(....)..)))) | -23.6 | 37.2 |
| GTCTTAGGAAACTAAGAC (((((((....))))))) | -38.4 | 53.7 |
| GTCTTCCCGAAAGGGGAC (((..(((....)))))) | -12.5 | 35.9 |
| GTCTTCCGAAAGGAGAC (((.(((....)))))) | -23.4 | 47.6 |
| GTCTTCGAAAGAAATGAC ((((((....)))..))) | -9.91 | 25.1 |
| GTCTTCGAAAGAACGGAC ((((((....)))..))) | -14.6 | 30.4 |
| GTCTTCGAAAGAATAGAC ((((((....)))..))) | -19.5 | 30.7 |
| GTCTTCGAAAGAATGAC ((((((....))).))) | -25 | 37.9 |

| Sequence | folding enthalpy [1] [kcal/mol] | Tm [2] [°C] |
| --- | --- | --- |
| GTCTTCGGAAACAAAGAC (((((.(....).))))) | -29.7 | 32.3 |
| GTCTTCGGAAACGAAGAC (((((((....))))))) | -30.5 | 64.8 |
| GTCTTCGGAAACGGAGAC ((((.((....)).)))) | -39.1 | 50.4 |
| GTCTTGAAAAAGAC (((((....))))) | -21.7 | 44.1 |
| GTCTTGCCGAAAGGCGAC (((..(((....)))))) | -10.7 | 38.3 |
| GTCTTGCGAAAGCACGAC (((.(((....))).))) | -41.5 | 52.1 |
| GTCTTGCGAAAGCAGGAC (((.(((....))).))) | -27.4 | 58 |
| GTCTTGTCGAAAGACGAC (((..(((....)))))) | -18.1 | 50.4 |
| GTCTTTCGAAAGAAGAC (((.(((....)))))) | -25.1 | 38.5 |
| GTGAAAGGAAACTTCCAC (((.(((....))).))) | -16.3 | 27.8 |
| GTGAAAGGAAACTTTCGC (.(((((....))))).) | -27.3 | 45.2 |
| GTGAACACGAAAGTGCAC (((..(((....)))))) | -14.1 | 41.2 |
| GTGAACGAAAGTTAACAC ((((((....)))..))) | -19.5 | 35.5 |
| GTGAACGAAAGTTGCAC ((((((....))).))) | -19.8 | 37.3 |
| GTGAACGAAAGTTGTCAC ((((((....)))..))) | -21.8 | 27.9 |
| GTGAACGAAAGTTTGCAC ((((((....)))..))) | -15.4 | 32 |
| GTGAACGGAAACGTTCAC (((((((....))))))) | -30 | 67.8 |
| GTGAAGCCGAAAGGCCAC (((..(((....)))))) | -15.6 | 47.8 |
| GTGAATCCGAAAGGACAC (((..(((....)))))) | -20.1 | 32.8 |
| GTGAATCGAAAGATCAC (((.(((....)))))) | -26.3 | 45.3 |
| GTGAATGGAAACATTTAC ((.((((....)))).)) | -32.9 | 36.5 |
| GTGACAGGAAACTGCCAC (((.(((....))).))) | -33 | 46.8 |
| GTGACCCGAAAGGGCAC (((.(((....)))))) | -22.9 | 62.4 |

| Sequence | folding enthalpy [1] [kcal/mol] | Tm [2] [°C] |
| --- | --- | --- |
| GTGACCGAAAGGTAGCAC ((((((....)))..))) | -16.9 | 36.1 |
| GTGACCGAAAGGTCTCAC ((((((....)))..))) | -10.6 | 41.2 |
| GTGACCGAAAGGTGGCAC ((((((....)))..))) | -16.3 | 40.7 |
| GTGACCGAAAGGTGTCAC ((((((....)))..))) | -25.4 | 45.8 |
| GTGACCGAAAGGTTTCAC ((((((....)))..))) | -13.1 | 34.8 |
| GTGACCGCGAAAGCGCAC (((..(((....)))))) | -8.65 | 40.3 |
| GTGACCGGAAACAGTCAC (((((.(....).))))) | -32.1 | 45.2 |
| GTGACCGGAAACGGTTGC (..((((....))))..) | -17.9 | 47.6 |
| GTGACGACGAAAGTCCAC (((..(((....)))))) | -13 | 38.2 |
| GTGACGCGAAAGCGACAC (((.(((....))).))) | -33.9 | 69.3 |
| GTGACGGCGAAAGCCCAC (((..(((....)))))) | -12.1 | 44.3 |
| GTGACGGGAAACCACCAC (((..((....))..))) | -15.7 | 27.4 |
| GTGACGGGAAACCATCAC ((((.((....)).)))) | -32.6 | 42.1 |
| GTGACGGGAAACTGTCAC (((((.(....).))))) | -37.8 | 54.8 |
| GTGACGTCGAAAGACCAC (((..(((....)))))) | -13.6 | 40.3 |
| GTGACTGGAAACAGCCAC (((.(((....))).))) | -41.7 | 47.9 |
| GTGACTGGAAACAGTTAC ((.((((....)))).)) | -29.2 | 45.5 |
| GTGACTGGAAACAGTTGC (..((((....))))..) | -22.9 | 39.3 |
| GTGAGAACGAAAGTTCAC (((..(((....)))))) | -18 | 43.9 |
| GTGAGACGAAAGTCACAC (((.(((....))).))) | -31.3 | 55.4 |
| GTGAGAGCGAAAGCTCAC (((..(((....)))))) | -14.5 | 48.6 |
| GTGAGCACGAAAGTGCAC (((..(((....)))))) | -8.71 | 60.1 |
